Assay results: ChEMBL document CHEMBL1128515, “Cardioselective anti-ischemic ATP-sensitive potassium channel openers. 3. Structure-activity studies on benzopyranyl cyanoguanidines: modification of the cyanoguanidine portion” (J Med Chem, 1995)

How the values were obtained:
Type in all cases: functional
[1] = species: Rattus norvegicus; test: Ratio of the concentration increasing time to contracture by 25% (EC25) in rat heart and concentration showing vasorelaxant potency (IC50) in rat aorta.
Method in brief: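 Cardiac selectivity index: the ratio of vasorelaxant potency (IC50 for relaxing methoxamine-contracted rat aorta) to anti-ischemic potency (EC25 for increasing time to contracture in globally ischemic isolated perfused rat hearts).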

[2] = species: Rattus norvegicus; test: Tested for the vasorelaxant potency in methoxamine contracted rat aorta
Method in brief: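 Rat aortic tissue contracted with methoxamine. The IC50 is the concentration producing relaxation.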

[3] = species: Rattus norvegicus; test: Concentration necessary for increase in time to contracture by 25% in the globally ischemic rat hearts
Method in brief: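 Isolated rat hearts, perfused and then made globally ischemic. The EC25 is the concentration giving a 25% increase in time to onset of contracture. Time to contracture is the time during total global ischemia for end-diastolic pressure to rise 5 mmHg above baseline.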

[4] = species: Rattus norvegicus; test: Concentration necessary for increase in time to contracture at a concentration of 10 uM in ischemic rat hearts

| Compound | IC50 [2] [µM] | Ratio [1] | EC25 [3] [µM] | Increase [3] [%] | Activity [4] [%] |
| --- | --- | --- | --- | --- | --- |
| Cc1cccc(N/C(=N/[C@@H]2c3cc(C#N)ccc3OC(C)(C)[C@H]2O)NC#N)c1 | – | – | 2.7 | – | – |
| CC(=O)c1ccc(N/C(=N/[C@@H]2c3cc(C#N)ccc3OC(C)(C)[C@H]2O)NC#N)cc1 | 21 | 2.5 | 52 | – | – |
| CC1(C)Oc2ccc(C#N)cc2[C@@H](n2c(O)nc3ccccc32)[C@@H]1O | – | – | 11.7 | – | – |
| COc1ccc(N/C(=N/[C@@H]2c3cc(C#N)ccc3OC(C)(C)[C@H]2O)NC#N)cc1 | 32.5 | 0.16 | 5.3 | – | – |
| CC1(C)Oc2ccc(C#N)cc2[C@@H](/N=C(\NC#N)Nc2ccc(C(=O)O)cc2)[C@@H]1O | > 100 | – | – | – | – |
| CC1(C)Oc2ccc(C#N)cc2[C@@H](/N=C(\NC#N)Oc2ccccc2)[C@@H]1O | > 100 | – | 68.8 | – | – |
| CC1(C)Oc2ccc(C#N)cc2[C@@H](/N=C(\NC#N)Nc2ccc3c(c2)CCC3)[C@@H]1O | 41.3 | 0.08 | 3.5 | – | – |
| CCC(C)(C)/N=C(\NC#N)N[C@@H]1c2cc(C#N)ccc2OC(C)(C)[C@H]1O | – | 0.7 | – | – | – |
| CC1(C)Oc2ccc(C#N)cc2[C@@H](/N=C(\NC#N)Nc2ccc(C(F)(F)F)cc2)[C@@H]1O | – | 1.4 | – | – | – |
| CC1(C)Oc2ccc(C#N)cc2[C@@H](/N=C(\NC#N)Nc2cccc(C(=O)O)c2)[C@@H]1O | > 100 | – | – | – | – |
| COC(=O)c1cn([C@@H]2c3cc(C#N)ccc3OC(C)(C)[C@H]2O)c2ccccc12 | – | – | 3.2 | – | – |
| CC1(C)Oc2ccc(C#N)cc2[C@@H](N2CCN(c3ccccc3)C2=O)[C@@H]1O | 23.7 | 0.42 | 10 | – | – |
| COC(=O)c1cc2ccccc2n1[C@@H]1c2cc(C#N)ccc2OC(C)(C)[C@H]1O | – | – | 8.1 | – | – |
| C/N=C(\NC#N)N[C@@H]1c2cc(C#N)ccc2OC(C)(C)[C@H]1O | – | 66.5 | 13.3 | – | – |
| CC1(C)Oc2ccc(C#N)cc2[C@@H](/N=C(\NC#N)Nc2ccc(Cl)cc2)[C@@H]1O | – | 1.4 | – | – | – |
| CC1(C)Oc2ccc(C#N)cc2[C@@H](/N=C(\NC#N)Nc2ccccc2)[C@@H]1O (stereo in doubt; 3) | – | 7.9 | 11 | – | – |
| CC1(C)Oc2ccc(C#N)cc2[C@@H](/N=C(\NC#N)Nc2ccccc2)[C@@H]1O (stereo in doubt; 22) | – | 4.7 | 6.1 | – | – |
| CC1(C)Oc2ccc(C#N)cc2[C@@H](N2CCCC2=O)[C@@H]1O [CROMAKALIM] | – | 278.1 | – | – | – |

Further lines, with some results ahead:

| IC50 [2] [µM] | Compound | Ratio [1] | EC25 [3] [µM] | Increase [3] [%] | Activity [4] [%] |
| --- | --- | --- | --- | --- | --- |
| 2.7 | Cc1ccc(N/C(=N/[C@@H]2c3cc(C#N)ccc3OC(C)(C)[C@H]2O)NC#N)cc1 | 0.6 | 1.6 | – | – |
| 4.1 | COC(=O)c1cccc(N/C(=N/[C@@H]2c3cc(C#N)ccc3OC(C)(C)[C@H]2O)NC#N)c1 | – | – | – | – |
| 1.6 | CC1(C)Oc2ccc(C#N)cc2[C@@H](/N=C(\NC#N)Nc2cccc(C(F)(F)F)c2)[C@@H]1O | 3.3 | 5.3 | – | – |
| 8.4 | CC(=O)c1cccc(N/C(=N/[C@@H]2c3cc(C#N)ccc3OC(C)(C)[C@H]2O)NC#N)c1 | – | – | – | – |
| 5.6 | CC1(C)Oc2ccc(C#N)cc2[C@@H](NC(=O)NCc2ccccc2)[C@@H]1O | – | >30 | – | – |
| 18.4 | COC(=O)c1ccc(N/C(=N/[C@@H]2c3cc(C#N)ccc3OC(C)(C)[C@H]2O)NC#N)cc1 | – | – | – | – |
| 2.4 | CC1(C)Oc2ccc(C#N)cc2[C@@H](/N=C(\NC#N)NCc2ccccc2)[C@@H]1O | – | >30 | – | – |
| 0.5 | CC1(C)Oc2ccc(C#N)cc2[C@@H](NC(=O)Nc2cccnc2)[C@@H]1O | 8.4 | 4.2 | – | – |
| 5.1 | Cc1ccc(N/C(=N/[C@@H]2c3cc(C#N)ccc3OC(C)(C)[C@H]2O)NC#N)cc1C | 0.49 | 2.5 | – | – |
| 1.66 | CC1(C)Oc2ccc(C#N)cc2[C@@H](/N=C(\NC#N)Nc2ccc(Cl)c(F)c2)[C@@H]1O | – | – | – | – |
| 4.6 | CC1(C)Oc2ccc(C#N)cc2[C@@H](/N=C(\NC#N)Nc2ccc(Cl)c(Cl)c2)[C@@H]1O | 2.8 | 12.9 | – | – |
| 8.5 | CC1(C)Oc2ccc(C#N)cc2[C@@H](NC(=O)Nc2ccncc2)[C@@H]1O | – | – | 1 | – |
| 1.8 | CC1(C)Oc2ccc(C#N)cc2[C@@H](NC(=O)Cc2ccccc2)[C@@H]1O | 12.3 | 22.2 | – | – |
| 6.3 | CSc1ccc(N/C(=N/[C@@H]2c3cc(C#N)ccc3OC(C)(C)[C@H]2O)NC#N)cc1 | – | – | – | – |
| 0.44 | CC1(C)Oc2ccc(C#N)cc2[C@@H](NC(=O)Nc2ccccn2)[C@@H]1O | 5.9 | 2.6 | – | – |
| 0.6 | CC1(C)Oc2ccc(C#N)cc2[C@@H](/N=C(\NC#N)Nc2cccc(Cl)c2)[C@@H]1O | 2.3 | 1.4 | – | – |
| 0.3 | CC1(C)Oc2ccc(C#N)cc2[C@@H](/N=C(\NC#N)Nc2ccc([N+](=O)[O-])cc2)[C@@H]1O | 20.6 | 6.2 | – | – |
| 0.67 | CC1(C)Oc2ccc(C#N)cc2[C@@H](/N=C(\NC#N)Nc2cccc([N+](=O)[O-])c2)[C@@H]1O | 7.5 | 5 | – | – |
| 0.03 | CC1(C)Oc2ccc(C#N)cc2[C@@H](NC(=O)c2ccccc2)[C@@H]1O | 393 | 11.8 | – | – |
| 4.9 | CC1(C)Oc2ccc(C#N)cc2[C@@H](/N=C(\NC#N)Sc2ccccc2)[C@@H]1O | – | >30 | – | – |
| 1.4 | CSc1cccc(N/C(=N/[C@@H]2c3cc(C#N)ccc3OC(C)(C)[C@H]2O)NC#N)c1 | 5.6 | 8.2 | – | – |
| 2.2 | CC1(C)Oc2ccc(C#N)cc2[C@@H](n2cc(C#N)c3ccccc32)[C@@H]1O | 11.5 | 25.5 | – | – |
| 3.5 | CC1(C)Oc2ccc(C#N)cc2[C@@H](/N=C(\NC#N)NNc2ccccc2)[C@@H]1O | – | – | – | 4 |
